Among the data in ChEMBL document CHEMBL3779830, “Diterpenoids from the Roots of Euphorbia fischeriana with Inhibitory Effects on Nitric Oxide Production” (J Nat Prod, 2016) are IC50 and Activity values, retold here.

The term IC50 denotes the concentration that inhibits the measured activity by half. Read a high IC50 as a need for much substance.

Data set [1] relates to RAW264.7. Description: Inhibition of LPS-induced nitric oxide production in mouse RAW264.7 cells after 24 hrs by Griess assay. It counts as functional, cell-based. The following applies: RAW264.7, 24 h. The method in brief:
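RAW 264.7 cells seeded at 2 × 10^6 cells/mL and stimulated with 1 μg/mL LPS, with or without compounds, for 24 h at 37 °C. Cell-free supernatant was mixed 1:1 with Griess reagent (2% sulfanilamide in 5% phosphoric acid plus 0.2% N-(1-naphthyl)ethylenediamine). Nitrite was read at 550 nm against sodium nitrite standards. Aminoguanidine and indomethacin were positive controls. Means ± SD from triplicate experiments.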

Data set [2] relates to RAW264.7. The data set is described as follows: Cytotoxicity against mouse RAW264.7 cells assessed as cell viability at nitric oxide IC50 level by MTT assay. It is filed as cell-based. In outline: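 Viability was read by MTT colorimetric assay on the cells remaining after the NO assay. That assay seeded RAW 264.7 cells at 2 × 10^6 cells/mL and stimulated them with 1 μg/mL LPS, with or without compounds, for 24 h at 37 °C.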
For orientation: Tetrazolium assays rely on reduction of a dye to a coloured formazan, in cell work by metabolically active cells.

Regarding `CC1=C2C(=O)C3=C([C@@H](O)[C@H]2OC1=O)[C@]1(C)CCCC(C)(C)[C@H]1CC3`, the IC50 in data set [1] was above 20 µM. In data set [2], the Activity entry was “Non-toxic”.

Turning to `CC1=C2[C@@H](O)C3=CC[C@@H]4C(C)(C)CCC[C@@]4(C)[C@@H]3[C@@H](O)[C@H]2OC1=O`, the IC50 in data set [1] was above 20 µM. In addition, in data set [2], the Activity result was “Non-toxic”. The matching figures for `CC1=C2[C@@H](O)[C@@]3(O)CC[C@@H]4C(C)(C)CCC[C@@]4(C)[C@@H]3[C@@H](O)[C@H]2OC1=O`: above 20 µM and “Non-toxic”. In the same order, the values of `C=C[C@]1(C)CC[C@@]2(C)c3cc(O)c(O)c(C)c3CC[C@@H]2C1` are 7.4 µM and “Non-toxic”.

Consider `COc1ccc2c(c1)c(CC(=O)O)c(C)n2C(=O)c1ccc(Cl)cc1` [INDOMETHACIN], for which 12.5 µM corresponded to half-maximal inhibition in data set [1] (IC50). In other words, the double-digit micromolar range. For `CC1=C[C@]23C(=O)[C@@H](C=C(CO)[C@@H](O)[C@]2(O)[C@H]1O)[C@H]1[C@@H](C[C@H]3C)C1(C)C` [INGENOL], the IC50 in data set [1] was above 20 µM. Besides, in data set [2], the Activity result is listed as “Non-toxic”. The matching figures for `CC1=C2C=C3[C@@H](O)C[C@@H]4C(C)(C)CCC[C@@]4(C)[C@@H]3[C@@H](O)[C@H]2OC1=O`: above 20 µM and “Non-toxic”. The matching figures for `C[C@H]1C[C@]2(OC(=O)/C=C/c3ccccc3)C(=O)/C(CO)=C/[C@@H]3[C@H](CC[C@@]4(C)O[C@H]4[C@H]2[C@H]1O)C3(C)C`: 9.4 µM and “Non-toxic”. `C=C[C@]1(C)CC[C@]2(C)[C@H](CC[C@H]3[C@@](C)(CO)C(=O)C=C[C@]32O)C1`: the Activity result in data set [2] is “Non-toxic”.

`CC1=C2[C@H](OC1=O)[C@H](O)[C@H]1[C@]3(C)CCCC(C)(C)[C@H]3CC[C@@]1(O)[C@H]2O` registered an IC50 in data set [1] of 5.6 µM. Further, in data set [2], the Activity entry is “Non-toxic”.

`C=C[C@]1(C)CC[C@@]2(C)C3=CC(=O)O[C@@H]3C(C)(C)C[C@H](O)[C@@H]2C1`: the IC50 in data set [1] is above 20 µM. Further, the Activity entry in data set [2] is recorded as “Non-toxic”. Compound `N=C(N)NN` [PIMAGEDINE] yielded a 50% inhibitory concentration (IC50) in data set [1] of 18.7 µM. The compound `CC1=C2[C@H]3O[C@]34CC[C@@H]3C(C)(C)CCC[C@@]3(C)[C@@H]4[C@@H](O)[C@H]2OC1=O` registered an IC50 in data set [1] of 12.6 µM. In addition, the Activity entry in data set [2] is “Non-toxic”.

In data set [1], `CC1=C2[C@@H](O)C3=C([C@@H](O)[C@H]2OC1=O)[C@]1(C)CCCC(C)(C)[C@H]1CC3` displayed an IC50 above 20 µM. Moreover, the Activity entry in data set [2] was “Non-toxic”. The matching figures for `C=C1C[C@@]23CC[C@@H]4C(C)(C)C(=O)CC[C@@]4(C)[C@@H]2C[C@@H]1[C@@H](O)C3=O`: above 20 µM and “Non-toxic”. The matching figures for `CC1=C2C=C3CC[C@@H]4C(C)(C)CCC[C@@]4(C)[C@@H]3[C@H](O)[C@H]2OC1=O`: above 20 µM and “Non-toxic”.
